Activity calls are given as the source filed them.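 Rule for the calls: active = mean EC50 at or below 20 µM; inactive = the rest.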
Each compound was assayed against CHO-XBP1 luciferase reporter, IRE1-XBP1 activation, luminescence (assay: XBP1 luciferase reporter activation – CHO-XBP1 cells, luminescence, counter-screen for UPR apoptotic arm activator project, SAR follow-up (AID 540305)).
Outline: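 Medium – F12 plus 10% FBS · System – CHO cells with IRE1-XBP1 luciferase reporter · Amount – 1000 cells/well · Benchmarks – 10 µg/mL tunicamycin versus DMSO only · Detection – luciferase luminescence using Steady-Glo reagent · Times – overnight plating, 6 h compound treatment at 37 °C · Dosing – dose series, DMSO ≤1%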
With `O=C(Nc1nc2c(F)cc(F)cc2s1)c1ccncc1` the EC50 was > 80 µM (inactive). In the case of `O=C(Nc1ccc(S(=O)(=O)N2CCOCC2)cc1)c1ccccc1`, the EC50 is reported as > 80 µM (inactive). With `O=C(Nc1ccc(S(=O)(=O)N2CCOCC2)cc1)c1ccc([N+](=O)[O-])cc1` the EC50 was > 80 µM (inactive). In the case of `O=C(Nc1ccc(S(=O)(=O)N2CCNCC2)cc1)c1ccc([N+](=O)[O-])o1`, the EC50 is reported as > 80 µM (inactive). With `O=C(Nc1ccc(S(=O)(=O)N2CCOCC2)cc1)c1ccc(Br)o1` the EC50 was > 80 µM (inactive). In the case of `O=C(Nc1nc2c(F)cccc2s1)c1ccccn1`, the EC50 is reported as > 80 µM (inactive). In the case of `O=C(Nc1cccc(S(=O)(=O)N2CCOCC2)c1)c1ccco1`, the EC50 is reported as > 80 µM (inactive). In the case of `O=C(Nc1ccc(S(=O)(=O)N2CCOCC2)cc1)c1ccc([N+](=O)[O-])o1`, the EC50 is reported as > 80 µM (inactive). In the case of `O=C(Nc1ccc(S(=O)(=O)N2CCCC2)cc1)c1ccc([N+](=O)[O-])o1`, the EC50 is reported as > 80 µM (inactive). `O=C(Nc1ccc(S(=O)(=O)N2CCOCC2)cc1)c1cccs1` was tested, and the EC50 was > 80 µM (inactive). For `CC1(C)CCN(S(=O)(=O)c2ccc(NC(=O)c3ccc([N+](=O)[O-])o3)cc2)CC1`, the EC50 was > 80 µM (inactive). `Cc1ccc(C(=O)Nc2ccc(S(=O)(=O)N3CCOCC3)cc2)o1` was tested, and the EC50 was > 80 µM (inactive). With `O=C(Nc1ccc(S(=O)(=O)N2CCCCC2)cc1)c1ccc([N+](=O)[O-])o1` the EC50 was > 80 µM (inactive). In the case of `O=C(Nc1ccc(S(=O)(=O)C2CCCCC2)cc1)c1ccc([N+](=O)[O-])o1`, the EC50 is reported as > 80 µM (inactive). With `O=C(Nc1nc2ccccc2s1)c1ccccn1` the EC50 was > 80 µM (inactive). For `O=C(Nc1ccc(C(=O)N2CCOCC2)cc1)c1ccco1`, the EC50 was > 80 µM (inactive). `CC1CCN(S(=O)(=O)c2ccc(NC(=O)c3ccc([N+](=O)[O-])o3)cc2)CC1` was tested, and the EC50 was > 80 µM (inactive). In the case of `O=C(Nc1nc2c(F)cc(F)cc2s1)c1ccccn1`, the EC50 is reported as > 80 µM (inactive). For `O=C(Nc1ccc(S(=O)(=O)N2CCOCC2)cc1)c1ccco1`, the EC50 was > 80 µM (inactive). For `O=C(Nc1nc2c(F)cc(F)cc2s1)c1cccnc1`, the EC50 was > 80 µM (inactive). For `O=C(Nc1ccc(S(=O)(=O)c2ccccc2)cc1)c1ccc([N+](=O)[O-])o1`, the EC50 was > 80 µM (inactive). With `Cc1cc(C)c2nc(NC(=O)c3ccccn3)sc2c1` the EC50 was > 80 µM (inactive). In the case of `O=C(Nc1ccc(S(=O)(=O)N2CCC(O)CC2)cc1)c1ccc([N+](=O)[O-])o1`, the EC50 is reported as > 80 µM (inactive). `O=C(Nc1ccc(S(=O)(=O)N2CCOCC2)cc1)c1ccc([N+](=O)[O-])s1` was tested, and the EC50 was > 80 µM (inactive). With `O=C(Nc1nc2c(F)cc(F)cc2s1)c1ccccc1` the EC50 was > 80 µM (inactive). `Fc1cc(F)c2nc(NCc3ccccn3)sc2c1` was tested, and the EC50 was > 80 µM (inactive). In the case of `O=C(Nc1nc2ccccc2s1)c1ccncc1`, the EC50 is reported as > 80 µM (inactive). `O=C(Nc1nc2c(Cl)cc(Cl)cc2s1)c1ccccn1` was tested, and the EC50 was > 80 µM (inactive). With `CC1CN(S(=O)(=O)c2ccc(NC(=O)c3ccco3)cc2)CC(C)O1` (stereo unspecified) the EC50 was > 80 µM (inactive). In the case of `O=C(Nc1nc2ccc(F)cc2s1)c1ccccn1`, the EC50 is reported as > 80 µM (inactive). `O=C(Nc1nc2ccccc2s1)c1cccnc1` was tested, and the EC50 was > 80 µM (inactive).

From PubChem BioAssay AID540305 (Sanford-Burnham Center for Chemical Genomics, 2011)
